Source: PMC9309012 (Journal of medicinal chemistry, 2021)
Entries after “also recorded” stand apart in the source; their conditions may differ.

Legend:
T. vaginalis F1623 [1] = test: T. vaginalis 24 h growth and survival assay; assay type: cell-based, Trichomonas vaginalis; settings: for trichomonacidal activity: T. vaginalis F1623, 24 h, described in words (Fig. 2-4); for reduced trichomonacidal activity compared to the chloride counterparts: bromide and iodide vs chloride complexes (4, 10)
HeLa cells = test: Cytotoxicity assay in human HeLa cells; assay type: cell-based; settings: for human cytotoxicity: HeLa cells, 48 h, described in words (Fig. 2-4)
T. vaginalis F1623 [2] = settings: previously discovered; cited from earlier work
T. foetus = test: In vitro activity against T. foetus; assay type: cell-based; settings: compared with T. vaginalis F1623
[3] = system: T. vaginalis strains (four MzS, four MzR); test: Drug susceptibility of Mz-sensitive and Mz-resistant T. vaginalis lines; assay type: cell-based, Trichomonas vaginalis; settings: for activity against Mz-resistant T. vaginalis lines: four Mz-resistant clinical isolates
How it was run: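 Trophozoites were cultured at 37 °C in TYM Diamond's medium with 180 μM ferrous ammonium sulphate. Compound stocks were diluted in PBS to 75 μM, then serially diluted 1:3. Plates held 5 × 10^3 trophozoites/well and were incubated 24 h at 37 °C anaerobically. ATP luminescence (BacTiter-Glo) read growth and viability, and curves gave EC50. Replicates: n≥3, mean + SEM. MzS versus MzR groups were compared by unpaired t-test.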

[4] = system: sensitive T. vaginalis strain; test: Synergy of gold; assay type: cell-based, Trichomonas vaginalis; settings: 24 h
TrxR in T. vaginalis = settings: read-out: IC50, TrxR inhibition; cited from earlier work
[5] = intravaginal administration compared to a single oral dose; cited from earlier work
T. foetus D1 = test: Murine vaginal trichomonad infection model; assay type: in vivo, BALB/cJ mice; settings: 4 days after infection, Wright-Giemsa stain
[6] = tributyl vs triethyl phosphine compound

Compound | trichomonacidal activity (T. vaginalis F1623 [1]) | human cytotoxicity (HeLa cells) | further results
CCC[P+](CCC)(CCC)[Au-][P+](CCC)(CCC)CCC.[Cl-] [Compound 15, Bis(tri-n-propylphosphine)gold(I) chloride] | as or moderately more active | as or moderately more active | 
(Trimethylphosphine)gold(I) bromide [Compound 23] |  |  | reduced trichomonacidal activity compared to the chloride counterparts (T. vaginalis F1623 [1]): 5- to 10 fold
(Triethylphosphine)gold(I) bromide [Compound 24] |  |  | reduced trichomonacidal activity compared to the chloride counterparts (T. vaginalis F1623 [1]): 5- to 10 fold
(Triethylphosphine)gold(I) iodide [Compound 26] |  |  | reduced trichomonacidal activity compared to the chloride counterparts (T. vaginalis F1623 [1]): 5- to 10 fold
CC[P+](CC)(CC)[Au-][S]C(CC(=O)O)C(=O)O (stereo not drawn) [Compound 2, S-Triethylphosphine gold(I) thiomalic acid] | improved trichomonacidal activity similar to AF | toxic in human cells | 
CC(=O)OC[C@H]1O[C@@H]([S-])[C@H](OC(C)=O)[C@@H](OC(C)=O)[C@@H]1OC(C)=O.CCP(CC)CC.[Au+] [AF, reference compound] |  | slightly more toxic against human cells than the parasite | activity against T. vaginalis / trichomonads (T. vaginalis F1623 [2]): low μM range; activity against T. foetus in vitro (T. foetus): as active against T. foetus in vitro as they were against T. vaginalis; activity against Mz-resistant T. vaginalis lines [3]: sensitive; interference or synergy with the activity of Mz [4]: neither compound 4 nor AF interfered or synergized; IC50 (TrxR in T. vaginalis): ~100 nM
O.O=C([O-])CC([S-])C(=O)[O-].[Au+].[Na+].[Na+] (stereo not drawn) [ATM, (1,2-Dicarboxyethylthio) disodium salt hydrate gold(I), reference compound] | barely showed activity |  | 
(Triisopropylphosphine)gold(I) chloride [Compound 12] | low μM range | decreased human cytotoxicity | 
(1-Thio-β-D-glucopyranosato) (triethylphosphine) gold(I) [Compound 1] | improved trichomonacidal activity similar to AF | toxic in human cells | 
Cc1ncc([N+](=O)[O-])n1CCO [Mz, metronidazole, reference compound] |  |  | decrease in systemic exposure [5]: 96–98%; loss in Mz susceptibility ([3]; four Mz-resistant lines compared to four susceptible lines): 20- to 100 fold
(Tri-n-butylphosphine)gold(I) chloride [Compound 9] | abolished all activity; also recorded: inactive | abolished all activity; also recorded: inactive | 
OCC1OC([S-])C(O)C(O)C1O.[Au+] (stereo not drawn) [ATG, 3,4,5-trihydroxy-6-(hydroxymethyl)oxane-2-thiolate gold (I), reference compound] | barely showed activity |  | 
(Trimethylphosphine)gold(I) iodide [Compound 25] |  |  | reduced trichomonacidal activity compared to the chloride counterparts (T. vaginalis F1623 [1]): 5- to 10 fold
Bis(triethylphosphine)gold(I) chloride [Compound 14] | as or moderately more active | as or moderately more active | 
CC(C)(C)[PH+](C(C)(C)C)C(C)(C)C.[Cl][Au] [Compound 17, (Tri-tert-butylphosphine)gold(I) chloride] | inactive | inactive | 
C[P+](C)(C)[Au-][Cl] [Compound 10, (Tri-n-methylphosphine)gold(I) chloride] | low μM range | decreased human cytotoxicity | activity against T. foetus in vitro (T. foetus): as active against T. foetus in vitro as they were against T. vaginalis; activity against Mz-resistant T. vaginalis lines [3]: sensitive
(Tri-n-propylphosphine)gold(I) chloride [Compound 11] | low μM range | decreased human cytotoxicity | 
C[P+](C)(C)[Au-][P+](C)(C)C.[Cl-] [Compound 13, Bis(trimethylphosphine)gold(I) chloride] | as or moderately more active | as or moderately more active | 
CCP(CC)CC.[Au+].[Cl-] [Compound 4, (Tri-n-ethylphosphine)gold(I) chloride] | slightly increased activity against T. vaginalis; also recorded: low μM range | markedly reduced human cytotoxicity; also recorded: decreased human cytotoxicity | activity against T. foetus in vitro (T. foetus): as active against T. foetus in vitro as they were against T. vaginalis; activity against Mz-resistant T. vaginalis lines [3]: sensitive; histological analysis of vaginal tract (T. foetus D1): disappearance of T. foetus trophozoites from the vaginal lumen; interference or synergy with the activity of Mz [4]: neither compound 4 nor AF interfered or synergized
CC(C)[P+]([Au-][P+](C(C)C)(C(C)C)C(C)C)(C(C)C)C(C)C.[Cl-] [Compound 16, Bis(triisopropylphosphine)gold(I) chloride] | as or moderately more active | as or moderately more active | 
(2,3,4,6-Tetra-O-acetyl-1-thio-β-D-galacotopyranosato)(butylphosphine) gold(I) [Compound 5] |  |  | lower activity against T. vaginalis than triethyl partner (T. vaginalis F1623 [1]; [6]): ~ 10 fold; lower activity against human cells than triethyl partner (HeLa cells; [6]): ~ 10 fold
CC[P](CC)(CC)[Au][c]1n(-c2c(C)cc(C)cc2C)cc[n+]1-c1c(C)cc(C)cc1C.[Cl-] [Compound 3, [Triethylphosphine-(bis(2,4,6-trimethylphenyl)imidazol-2-ylidene)]gold(I) chloride] | did not enhance trichomonacidal activity | strongly increased human cytotoxicity | 
